Screening results deposited in PubChem BioAssay by The Scripps Research Institute Molecular Screening Center.
OX1R antag-1 = blocks the human orexin 1 receptor; AID 434989; actives 0.43% (n = 330,000); inhibition, % at 5 µM; CHO/OX1R cells, Fluo-8 calcium fluorescence, orexin A; O43613;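 active means inhibition above its plate's threshold, mean inhibition of all tested compounds on the plate plus 3 SD, cut at about 37% in these data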;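 further: 0% = orexin A challenge wells and 100% = SB-334867-A antagonist wells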
OX1R antag-2 = antagonists of human orexin 1 receptor (OX1R); O43613; OX1R-expressing cells, FRET antagonist read-out; AID 485270; actives 1.8% (n = 330,000); inhibition, % at 6.6 µM; in the data active means inhibition mostly above about 38%, no sharp cut-off; inactive means mostly below about 40%;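 further: 0% = agonist challenge alone and 100% = reference antagonist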
GalR3 antagonist = human GalR3 antagonism; O60755; HEK293 GalR3-CNG cAMP membrane potential fluorescence; galR3 body fused to GalR1 C-terminus; inhibition, % at 3 µM; actives 0.44% (n = 360,000);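 active means inhibition above the screen-wide average plus 3 SD, cut at about 13% in these data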;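 further: forskolin and galanin both at EC90 stimulate the cells; cAMP rise reported by CNG channel membrane potential dye signal; 0% = forskolin plus galanin with DMSO and 100% = forskolin alone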
Target sequence (O60755 1-299 limits assumed): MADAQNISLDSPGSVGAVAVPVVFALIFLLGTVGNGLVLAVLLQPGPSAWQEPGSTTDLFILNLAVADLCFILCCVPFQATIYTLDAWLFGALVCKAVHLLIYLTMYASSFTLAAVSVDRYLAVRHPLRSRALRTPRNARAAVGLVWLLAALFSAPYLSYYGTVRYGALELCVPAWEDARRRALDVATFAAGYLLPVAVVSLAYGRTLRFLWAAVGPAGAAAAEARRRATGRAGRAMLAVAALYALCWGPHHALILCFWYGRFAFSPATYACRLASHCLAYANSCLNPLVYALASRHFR
CHO parental Ca = counter-screen for OX1R antagonists: effect in parental CHO cells | parental CHO-K1, ATP-induced calcium, Fluo-8 fluorescence | AID 463079 | inhibition, % at 5.6 µM | actives 0.63% (n = 330,000);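 active means inhibition above that plate's mean sample inhibition plus 3 SD, cut at about 26% in these data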;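 further: 0% = ATP-challenged DMSO wells and 100% = DMSO wells without ATP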
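Test system: parental CHO cells; detection: calcium-sensitive Fluo-8 fluorescence; evaluation: percent inhibition of calcium signal; also added: ATP as calcium-mobilizing challenge; repeats: one well per compound; control set: ATP-challenged DMSO wells low, unchallenged DMSO wells high; compound: single nominal dose of 5.6 µM per compound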
GPR7 antag = human neuropeptides B/W receptor 1 antagonism; P48145; GPR7-expressing cells, fluorescence antagonist assay; inhibition, % at 4.4 µM; actives 1.1% (n = 290,000); in the data active means inhibition above about 16%, passing the limit was not always enough;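 further: cells stimulated with the agonist NPW; 0% = agonist with vehicle and 100% = vehicle without agonist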
Target sequence (P48145 whole entry, looked up): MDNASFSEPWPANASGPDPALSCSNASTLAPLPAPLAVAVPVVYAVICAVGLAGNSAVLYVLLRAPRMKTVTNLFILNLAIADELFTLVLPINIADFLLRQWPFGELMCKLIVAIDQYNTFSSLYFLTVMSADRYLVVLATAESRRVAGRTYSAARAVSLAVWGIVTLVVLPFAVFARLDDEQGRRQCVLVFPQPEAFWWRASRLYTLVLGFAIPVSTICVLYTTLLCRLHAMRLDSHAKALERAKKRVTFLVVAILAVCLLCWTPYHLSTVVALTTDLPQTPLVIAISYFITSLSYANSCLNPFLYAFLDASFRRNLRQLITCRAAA
OX1R Ca confirm = OX1R (human) antagonism, confirmed; shares compounds with OX1R antag-1; CHO/OX1R cells, orexin A calcium Fluo-8 fluorescence; inhibition, % at 5 µM; actives 38% (n = 1,100); AID 492963; in the data active means inhibition above about 29%;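 further: 0% = agonist challenge alone and 100% = reference antagonist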
CHO Ca triplic = counter-screen: parental CHO calcium response change, triplicate. shares compounds with OX1R antag-1. parental CHO-K1, ATP-induced calcium, Fluo-8 fluorescence. inhibition, % at 5.6 µM. actives 9.3% (n = 1,100). AID 492965;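 active means inhibition above a per-plate limit, the mean inhibition of that plate's test compounds plus 3 SD, cut at about 25% in these data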;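 further: 0% = ATP challenge with DMSO and 100% = DMSO without ATP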
OX1R HTRF conf = confirmation of human orexin 1 receptor antagonists, HTRF format; actives 49% (n = 1,800); inhibition, % at 6.6 µM; OX1R-expressing cells, HTRF antagonist assay; AID 492964; shares compounds with OX1R antag-2; in the data active means inhibition above about 55%;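 further: CHO cells expressing OX1R stimulated with orexin A at about EC80; 0% = agonist challenge alone and 100% = reference antagonist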
CHO-K1 HTRF cnt = signal in parental CHO-K1 cells, OX1R antagonist counter-screen. shares compounds with OX1R antag-2. HTRF counterscreen. inhibition, % at 6.6 µM. actives 48% (n = 1,800); in the data active means inhibition above about 17%;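 further: 0% = agonist challenge with vehicle and 100% = vehicle alone without agonist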
An asterisk follows results filed as active; x = not tested or not shown. In the library only some 3.1% were active in any assay of this set; here they are far more common.

SMILES	OX1R antag-1	OX1R antag-2	GalR3 antagonist	CHO parental Ca	GPR7 antag	OX1R Ca confirm	CHO Ca triplic	OX1R HTRF conf	CHO-K1 HTRF cnt
COC(=O)[C@]12C[C@H](CC(=O)N3CCCC3)C(=O)N(Cc3ccccc3)C1=C[C@H](C1CCCC1)O[C@@H]2C	x	x	-6	x	x	x	x	x	x
CN(Cc1ccccc1)C(=O)CSc1nnc(-c2ccco2)n1-c1ccccc1	38	41*	-9	-9	-9	10	-18	44	7
CCCCNC(=O)C[C@H]1C[C@@]2(C(=O)OC)C(=C[C@H](C(C)(C)C)O[C@@H]2C)N(Cc2ccccc2)C1=O	x	x	-7	x	x	x	x	x	x
Cc1ccccc1S(=O)(=O)Oc1ccc2ccc(O)cc2c1	4	13	-9	22	9	x	x	x	x
COc1ccc(CCN2CCC(CN3C(=S)NC[C@@H]3Cc3ccccc3)CC2)cc1OC	x	x	-6	x	x	x	x	x	x
O=C(Nc1ccccc1C(=O)Nc1nccs1)c1ccccc1	x	x	-8	x	x	x	x	x	x
Cn1c(=O)c(C(=O)COC(=O)c2cc(-c3ccco3)nc3ccccc23)c(N)n(CC2CC2)c1=O	37	69*	x	8	-4	26	-4	64*	3
COc1ccc(CN2CC[C@H]3C=CC[C@@H](C(=O)Nc4ccc(Cl)c(C(F)(F)F)c4)[C@H]3C2=O)cc1OC	63*	86*	0	-26	x	70*	-12	89*	3
CC1(C)CC2(CC(c3ccccc3)Oc3cc(O)ccc32)NC(=S)N1 (stereo not drawn)	-12	4	-1	-13	-4	x	x	x	x
O=C(c1cccc(N2CCNC2=O)c1)N1CCCC(Nc2cccc(F)c2)C1 (stereo not drawn)	33	98*	-3	-9	-4	68*	-4	71*	-31
Cc1ccc(N(CC(=O)NCCc2ccccc2)S(=O)(=O)c2c(C)noc2C)cc1	70*	85*	-8	-26	0	44*	-31	82*	-23
Cc1cccc(NC(=O)c2snc3c(=O)[nH]cnc23)c1	x	x	x	x	-10	x	x	x	x
CCN(CC)S(=O)(=O)c1cc(C(=O)O)ccc1Cl	-17	9	-6	-9	-8	x	x	x	x
CCCCNC(=O)[C@@H]1CC=C[C@@H]2CCN(Cc3ccc(Cl)c(Cl)c3)C(=O)[C@@H]21	47*	91*	-2	-11	x	28	-4	75*	-2
O=c1c2ccccc2oc2cc(-c3ccc4[nH]ccc4c3)ccc12	67*	88*	-2	-5	x	76*	3	88*	5
COc1ccc(Cl)cc1C(=O)OCC(=O)NCCNC(=O)COC(=O)c1cc(Cl)ccc1OC	28	59*	-2	2	-4	26	42*	71*	1
O=C(COC(=O)Cc1c[nH]c2ccccc12)Nc1cc(S(=O)(=O)N2CCOCC2)ccc1Cl	-18	6	-2	-11	x	x	x	x	x
COC(=O)C(C(C)=O)C1=C/C(=N\S(=O)(=O)c2ccc(C)cc2)c2ccccc2C1=O (stereo not drawn)	97*	106*	x	-9	-10	50*	-12	94*	1
COc1ccc(OC)c(CCNC(=O)Cn2ccc3cc(S(=O)(=O)N4CCCC4)ccc32)c1	26	54*	0	-6	-14	22	-5	63*	3
COc1ccc(-c2cc3nc(-c4ccccc4)cc(N4CCC5(CC4)OCCO5)n3n2)cc1	67*	50*	-8	-9	-4	31*	-9	68*	11
COc1ccc(C(=O)NCC(C)C)c(OC)c1	-31	11	0	-14	2	x	x	x	x
COc1ccc(C)cc1NC(=O)c1ccccc1NS(=O)(=O)c1ccc(Cl)s1	23	62*	-4	28	-1	9	46*	42	9
CC(C)Oc1ccc(F)cc1-c1cc(C(=O)Nc2ccc(C(C)(C)C)cc2)[nH]n1	x	x	-3	x	x	x	x	x	x
COC(=O)C1=C(C)N(Cc2cccc(C(F)(F)F)c2)C(=NCc2cc(OC)c(OC)c(OC)c2)NC1c1cccc(C(F)(F)F)c1 (stereo not drawn)	x	x	-5	x	x	x	x	x	x
COc1cc(NC(=O)[C@@H]2CCCN2S(=O)(=O)c2cccc3cccnc23)cc(OC)c1OC	-29	28	-6	-17	x	x	x	x	x
SMILES	OX1R antag-1	OX1R antag-2	GalR3 antagonist	CHO parental Ca	GPR7 antag	OX1R Ca confirm	CHO Ca triplic	OX1R HTRF conf	CHO-K1 HTRF cnt
Cc1cnc(NC(=O)c2cc3c(C)nn(-c4ccccc4)c3s2)s1	77*	56*	-11	-27	8	73*	-8	93*	12
COc1ccc(C)cc1Nc1n[n+](-c2ccccc2)c(-c2ccc(OC)c(OC)c2OC)s1	-21	11	-3	-27	22	x	x	x	x
O=C(Nc1cccc(Cl)c1)Nc1ccnc(-c2cccnc2)n1	41*	67*	-1	6	-9	28	1	69*	7
Clc1ccccc1-c1nnc2sc(-c3ccncc3)nn12	-12	8	5	-9	6	x	x	x	x
Nc1cccc(C#Cc2ccc3c(=O)c4ccccc4oc3c2)c1	52*	72*	3	-33	x	12	99*	49	8
CC(C)[C@H](NC(=O)C1CC1)C(=O)N1CCC[C@H]1C(=O)NCc1ccccc1	x	x	-2	x	x	x	x	x	x
O=C1OC(c2ccccc2)(c2cc(Br)ccc2O)c2ccccc21 (stereo not drawn)	x	x	-7	x	x	x	x	x	x
COc1ccc(C(=O)COc2ccccc2C(=O)Nc2ccccc2)cc1	42*	71*	-7	-2	1	37*	-11	60*	9
O=C(NC(Cc1c[nH]c2ccccc12)C(=O)N/N=C/c1cccnc1)c1cccs1 (stereo not drawn)	37	71*	10	-18	-9	24	-4	54	0
O=C(COC(=O)c1ccc([N+](=O)[O-])o1)NCc1ccccc1	5	26	-7	-12	x	x	x	x	x
COc1cccc(NC(=O)N(C)C[C@@H]2OCc3cnnn3CCCC(=O)N([C@H](C)CO)C[C@@H]2C)c1	x	x	-6	x	x	x	x	x	x
Cc1cc(C)cc(C(O)c2ncc(-c3ccccc3C(F)(F)F)[nH]2)c1 (stereo not drawn)	x	x	-8	x	x	x	x	x	x
Fc1cccc(Nc2nc3ccccc3n3cnnc23)c1	36	53*	-9	0	-4	37*	0	86*	6
O=C(Cn1cnc([N+](=O)[O-])n1)NCCO	1	28	1	-6	-13	x	x	x	x
Cc1cc(C)cc(N(C(=O)c2ccccn2)C(C(=O)NC2CCCCC2)c2cccs2)c1 (stereo not drawn)	48*	64*	2	-23	-5	6	-17	67*	0
COc1ccc2c(CN3CCN(Cc4ccccc4)CC3)cc(=O)oc2c1	x	x	-7	x	x	x	x	x	x
